# pIC50, pKi: −log10 of the molar value. The source made the active and inactive calls. The rule behind the calls is not given here.
# Columns and labels:
# [1] = target: T1, Phosphotyrosine protein phosphatase (Mycobacterium tuberculosis, UniProt A0A045ISB3); assay: Inhibition of Mycobacterium tuberculosis PTPB using pNPP as substrate preincubated for 15 mins followed by substrate addition and measured after 2 to 6 mins
# T1 sequence (A0A045ISB3 whole entry): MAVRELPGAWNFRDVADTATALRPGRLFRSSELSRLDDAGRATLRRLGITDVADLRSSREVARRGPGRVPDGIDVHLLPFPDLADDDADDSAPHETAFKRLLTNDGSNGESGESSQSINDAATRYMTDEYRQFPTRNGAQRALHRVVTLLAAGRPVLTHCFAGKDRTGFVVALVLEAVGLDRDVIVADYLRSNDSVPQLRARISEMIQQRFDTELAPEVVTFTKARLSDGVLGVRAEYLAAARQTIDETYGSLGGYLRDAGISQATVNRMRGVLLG
# In short: (§1)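 Recombinant M. tuberculosis PtpB, cloned, expressed and purified as previously described, assayed with p-nitrophenyl phosphate as substrate. IC50 is the mean of three independent experiments.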
# [2] = target: T2, Phosphotyrosine protein phosphatase (Mycobacterium tuberculosis) (UniProt A0A045ISB3); assay: Ratio of IC50 for inhibition of Mycobacterium tuberculosis PTPB to Ki for competitive inhibition of Mycobacterium tuberculosis PTPB
# T2 sequence (whole entry): T1 sequence (A0A045ISB3 whole entry)
# [3] = target: T2, Phosphotyrosine protein phosphatase (Mycobacterium tuberculosis); assay: Inhibition of Mycobacterium tuberculosis PTPB up to 100 uM using pNPP as substrate preincubated for 15 mins followed by substrate addition and measured after 2 to 6 mins; in short: as §1
# [4] = target: T1, Phosphotyrosine protein phosphatase; assay: Competitive inhibition of Mycobacterium tuberculosis PTPB using varying levels of pNPP as substrate preincubated for 15 mins followed by substrate addition and measured after 2 to 6 mins by Lineweaver-burk plot analysis
# In short: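 Substrate pNPP was varied at fixed inhibitor levels of 0, 1, 1.5, 2, 3 and 4 µM, with p-nitrophenol release treated by Michaelis-Menten kinetics. Mechanism was judged from Lineweaver-Burk double-reciprocal plots (1/Vmax y-intercept, KMapp/Vmax slope, −1/KMapp x-intercept). Ki was derived from these plots.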
# [5] = Antioxidant activity assessed as ABTS radical scavenging activity by measuring trolox equivalent antioxidant capacity after 6 mins by UV/Vis spectrophotometric analysis; type: functional
# Plasmodium falciparum = assay: Antimalarial activity against synchronized ring stage of Plasmodium falciparum measured after 48 hrs; type: functional, organism-based
# [6] = tested on: Mycobacterium tuberculosis; assay: Antitubercular activity against Mycobacterium tuberculosis H37Rv at 100 ug/ml after 28 days by Lowensteine-Jensen method relative to control; type: functional; conditions: 672 h
# [7] = tested on: Mycobacterium tuberculosis; assay: Antitubercular activity against Mycobacterium tuberculosis H37Rv assessed as reduction in relative light units at 25 ug/ml after 72 hrs by luciferase reporter phage assay relative to control; type: functional
# [8] = tested on: Mycobacterium tuberculosis; assay: Antitubercular activity against Mycobacterium tuberculosis H37Rv assessed as reduction in relative light units at 5 ug/ml after 72 hrs by luciferase reporter phage assay relative to control; type: functional
Structure (SMILES),pIC50 [1],further results
CCOC(=O)C1=C(C)Oc2nc(C)n(Cc3cn([C@@H]4O[C@H](COC(C)=O)[C@@H](OC(C)=O)[C@H](OC(C)=O)[C@H]4OC(C)=O)nn3)c(=O)c2C1c1ccc(Cl)cc1Cl (stereo not given in full),4.36,–
CCOC(=O)C1=C(C)Oc2nc(C)n(Cc3cn([C@@H]4O[C@H](COC(C)=O)[C@@H](OC(C)=O)[C@H](OC(C)=O)[C@H]4OC(C)=O)nn3)c(=O)c2C1c1ccc(O)c(OC)c1 (stereo not given in full),5.12,–
CCOC(=O)C1=C(C)Oc2nc(C)n(Cc3cn([C@@H]4O[C@H](COC(C)=O)[C@@H](OC(C)=O)[C@H](OC(C)=O)[C@H]4OC(C)=O)nn3)c(=O)c2C1c1ccc(Cl)cc1 (stereo not given in full),4.45,–
CCOC(=O)C1=C(C)Oc2nc(C)n(Cc3cn([C@@H]4O[C@H](COC(C)=O)[C@@H](OC(C)=O)[C@H](OC(C)=O)[C@H]4OC(C)=O)nn3)c(=O)c2C1c1ccc(OCC)c(O)c1 (stereo not given in full),5.45,–
CCOC(=O)C1=C(C)Oc2nc(C)n(Cc3cn([C@@H]4O[C@H](COC(C)=O)[C@@H](OC(C)=O)[C@H](OC(C)=O)[C@H]4OC(C)=O)nn3)c(=O)c2C1c1ccccc1OC (stereo not given in full),4.46,–
CCOC(=O)C1=C(C)Oc2nc(C)n(Cc3cn([C@@H]4O[C@H](COC(C)=O)[C@@H](OC(C)=O)[C@H](OC(C)=O)[C@H]4OC(C)=O)nn3)c(=O)c2C1c1ccc(O)c(OCC)c1 (stereo not given in full),5.10,–
CCOC(=O)C1=C(C)Oc2nc(C)n(Cc3cn([C@@H]4O[C@H](COC(C)=O)[C@@H](OC(C)=O)[C@H](OC(C)=O)[C@H]4OC(C)=O)nn3)c(=O)c2C1c1ccc(Br)cc1 (stereo not given in full),–,Ratio [2]: 1.23; inhibition [3]: inactive; pKi [4]: 5.74
CCOC(=O)C1=C(C)Oc2nc(C)n(Cc3cn([C@@H]4O[C@H](COC(C)=O)[C@@H](OC(C)=O)[C@H](OC(C)=O)[C@H]4OC(C)=O)nn3)c(=O)c2C1c1ccccc1Cl (stereo not given in full),4.48,–
CCOC(=O)C1=C(C)Oc2nc(C)n(Cc3cn([C@@H]4O[C@H](COC(C)=O)[C@@H](OC(C)=O)[C@H](OC(C)=O)[C@H]4OC(C)=O)nn3)c(=O)c2C1c1ccc(O)cc1 (stereo not given in full),4.45,–
CCOC(=O)C1=C(C)Oc2nc(C)n(Cc3cn([C@@H]4O[C@H](COC(C)=O)[C@@H](OC(C)=O)[C@H](OC(C)=O)[C@H]4OC(C)=O)nn3)c(=O)c2C1c1ccc(C)cc1 (stereo not given in full),–,Ratio [2]: 1.63; inhibition [3]: inactive; pKi [4]: 5.67
CCOC(=O)C1=C(C)Oc2nc(C)n(Cc3cn([C@@H]4O[C@H](COC(C)=O)[C@@H](OC(C)=O)[C@H](OC(C)=O)[C@H]4OC(C)=O)nn3)c(=O)c2C1c1ccc(N(C)C)cc1 (stereo not given in full),4.49,–
CCOC(=O)C1=C(C)Oc2nc(C)n(Cc3cn([C@@H]4O[C@H](COC(C)=O)[C@@H](OC(C)=O)[C@H](OC(C)=O)[C@H]4OC(C)=O)nn3)c(=O)c2C1c1cc(OC)c(O)c([N+](=O)[O-])c1 (stereo not given in full),5.81,–
CCOC(=O)C1=C(C)Oc2nc(C)n(Cc3cn([C@@H]4O[C@H](COC(C)=O)[C@@H](OC(C)=O)[C@H](OC(C)=O)[C@H]4OC(C)=O)nn3)c(=O)c2C1c1ccccc1O (stereo not given in full),4.54,–
CCOC(=O)C1=C(C)Oc2nc(C)n(Cc3cn([C@@H]4O[C@H](COC(C)=O)[C@@H](OC(C)=O)[C@H](OC(C)=O)[C@H]4OC(C)=O)nn3)c(=O)c2C1c1ccc(OC)cc1 (stereo not given in full),4.54,–
CCOC(=O)C1=C(C)Oc2nc(C)n(Cc3cn([C@@H]4O[C@H](COC(C)=O)[C@@H](OC(C)=O)[C@H](OC(C)=O)[C@H]4OC(C)=O)nn3)c(=O)c2C1c1cccc(OC)c1 (stereo not given in full),4.55,–
CCOC(=O)C1=C(C)Oc2nc(C)n(Cc3cn([C@@H]4O[C@H](COC(C)=O)[C@@H](OC(C)=O)[C@H](OC(C)=O)[C@H]4OC(C)=O)nn3)c(=O)c2C1c1ccccc1 (stereo not given in full),4.33,–
CCOC(=O)C1=C(C)Oc2nc(C)n(Cc3cn([C@@H]4O[C@H](COC(C)=O)[C@@H](OC(C)=O)[C@H](OC(C)=O)[C@H]4OC(C)=O)nn3)c(=O)c2C1c1ccc(C(C)C)cc1 (stereo not given in full),–,Ratio [2]: 1.42; inhibition [3]: inactive; pKi [4]: 5.96
CCOC(=O)C1=C(N)Oc2[nH]c(=O)[nH]c(=O)c2C1[C@H](O)[C@@H](O)[C@H](O[C@H]1O[C@H](CO)[C@@H](O)[C@H](O)[C@H]1O)[C@H](O)CO (stereo not given in full),–,Activity [5]: 5.24 µM
CCOC(=O)C1=C(C)Oc2nc(C)n(Cc3cn([C@@H]4O[C@H](COC(C)=O)[C@@H](OC(C)=O)[C@H](OC(C)=O)[C@H]4OC(C)=O)nn3)c(=O)c2C1c1cccc([N+](=O)[O-])c1 (stereo not given in full),4.35,–
CCOC(=O)C1=C(C)Oc2nc(C)n(Cc3cn([C@@H]4O[C@H](COC(C)=O)[C@@H](OC(C)=O)[C@H](OC(C)=O)[C@H]4OC(C)=O)nn3)c(=O)c2C1c1cc(OC)c(O)c(OC)c1 (stereo not given in full),5.65,–
CCOC(=O)C1=C(N)Oc2[nH]c(=O)[nH]c(=O)c2C1c1c(C)nn(-c2ccccc2)c1-n1ccnc1 (stereo not given),–,IC50 (Plasmodium falciparum): 0.062 µg/mL; inhibition at 100 µg/mL [6]: 92%
CC(=O)OC[C@H]1O[C@@H](OCc2cn(Cc3ccc4ccccc4n3)nn2)[C@H](OC(C)=O)[C@@H](OC(C)=O)[C@H]1OC(C)=O,–,inhibition at 25 µg/mL [7]: 78%; inhibition at 5 µg/mL [8]: 76%
CCOC(=O)C1=C(C)Oc2nc(C)n(Cc3cn([C@@H]4O[C@H](COC(C)=O)[C@@H](OC(C)=O)[C@H](OC(C)=O)[C@H]4OC(C)=O)nn3)c(=O)c2C1c1cc(OC)cc(OC)c1 (stereo not given in full),4.49,–
CCOC(=O)C1=C(C)Oc2nc(C)n(Cc3cn([C@@H]4O[C@H](COC(C)=O)[C@@H](OC(C)=O)[C@H](OC(C)=O)[C@H]4OC(C)=O)nn3)c(=O)c2C1c1cccc(Cl)c1 (stereo not given in full),5.02,–
CCOC(=O)C1=C(C)Oc2nc(C)n(Cc3cn([C@@H]4O[C@H](COC(C)=O)[C@@H](OC(C)=O)[C@H](OC(C)=O)[C@H]4OC(C)=O)nn3)c(=O)c2C1c1ccc([N+](=O)[O-])cc1 (stereo not given in full),4.48,–
CCOC(=O)C1=C(C)Oc2nc(C)n(Cc3cn([C@@H]4O[C@H](COC(C)=O)[C@@H](OC(C)=O)[C@H](OC(C)=O)[C@H]4OC(C)=O)nn3)c(=O)c2C1c1ccccc1[N+](=O)[O-] (stereo not given in full),4.45,–
CCOC(=O)C1=C(C)Oc2nc(C)n(Cc3cn([C@@H]4O[C@H](COC(C)=O)[C@@H](OC(C)=O)[C@H](OC(C)=O)[C@H]4OC(C)=O)nn3)c(=O)c2C1c1cccc(O)c1 (stereo not given in full),4.44,–
